Assay results published in ChEMBL document CHEMBL4765273 (Eur J Med Chem, 2020).

Legend:
[1] = Cytotoxicity against chicken embryo fibroblast assessed as reduction in cell viability after 48 hrs by CCK8 assay; design: species or system Gallus gallus; settings: chicken embryo fibroblasts
Summary of the method: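 Chicken embryo fibroblasts (1×10^5 cells/mL) were cultured 24 h at 37°C, 5% CO2, washed with serum-free DMEM, then exposed to 2-fold serial compound dilutions in 1% FBS DMEM for 48 h. CCK-8 in 1% FBS DMEM was added for 90 min and absorbance read at 450 nm. CC50 was obtained by curve fitting. Blank and cell controls were included.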

[2] = system: Influenza A virus; experiment: Antiviral activity against Influenza A virus (A/goose/Guangdong/SH7/2013(H5N1)) group-1 infected in chicken embryo fibroblast assessed as reduction in viral infection preincubated for 1 hrs followed by fibroblast infection and measured after 72 hrs by hemagglutination titre method; format: functional, organism-based
[3] = system: Influenza A virus; experiment: Antiviral activity against Influenza A virus (A/goose/Jiangsu/1306/2014 (H5N8)) group-1 infected in chicken embryo fibroblast assessed as reduction in viral infection preincubated for 1 hrs followed by fibroblast infection and measured after 72 hrs by hemagglutination titre method; format: functional, organism-based
[4] = system: Influenza A virus; experiment: Antiviral activity against Influenza A virus (A/Duck/Guangdong/674/2014 (H5N6)) group-2 infected in chicken embryo fibroblast assessed as reduction in viral infection preincubated for 1 hrs followed by fibroblast infection and measured after 72 hrs by hemagglutination titre method; format: functional, organism-based
[5] = system: Influenza A virus; experiment: Antiviral activity against Influenza A virus (A/chicken/Hebei/LZF/ 2014(H5N2)) group-2 infected in chicken embryo fibroblast assessed as reduction in viral infection preincubated for 1 hrs followed by fibroblast infection and measured after 72 hrs by hemagglutination titre method; format: functional, organism-based

SMILES | CC50 at 48 h [1] | IC50 [2] | IC50 [3] | IC50 [4] | IC50 [5]
CCC(CC)O[C@@H]1C=C(C(=O)O)C[C@H](NC(=O)/C=C/c2ccccc2)[C@H]1NC(C)=O | > 200000 nM | > 10000 nM | 5320 nM | > 10000 nM | > 10000 nM
CCC(CC)O[C@@H]1C=C(C(=O)O)C[C@H](NCc2ccc(C#N)cc2)[C@H]1NC(C)=O | > 200000 nM | > 10000 nM | 680 nM | > 10000 nM | –
CCC(CC)O[C@@H]1C=C(C(=O)O)C[C@H](NCc2ncc(-c3ccccc3)s2)[C@H]1NC(C)=O | > 200000 nM | > 10000 nM | 490 nM | 4290 nM | 410 nM
CCC(CC)O[C@@H]1C=C(C(=O)O)C[C@H](NCc2ccc(F)cc2)[C@H]1NC(C)=O | > 200000 nM | > 10000 nM | 520 nM | 4570 nM | 110 nM
CCC(CC)O[C@@H]1C=C(C(=O)O)C[C@H](NCc2cccc(-c3ccsc3)c2)[C@H]1NC(C)=O | > 200000 nM | – | 56 nM | 2620 nM | 70 nM
CCC(CC)O[C@@H]1C=C(C(=O)O)C[C@H](NCc2ccc(Br)cc2)[C@H]1NC(C)=O | > 200000 nM | 2530 nM | – | 1990 nM | 110 nM
CCC(CC)O[C@@H]1C=C(C(=O)O)C[C@H](NC/C=C/c2ccc(N(C)C)cc2)[C@H]1NC(C)=O | > 200000 nM | 1290 nM | 880 nM | 2780 nM | 65 nM
CCC(CC)O[C@@H]1C=C(C(=O)O)C[C@H](NS(=O)(=O)c2ccc(C(C)(C)C)cc2)[C@H]1NC(C)=O | > 200000 nM | > 10000 nM | – | > 10000 nM | > 10000 nM
CCC(CC)O[C@@H]1C=C(C(=O)O)C[C@H](NCc2cccc(F)c2)[C@H]1NC(C)=O | > 200000 nM | > 10000 nM | 490 nM | 3870 nM | 140 nM
CCC(CC)O[C@@H]1C=C(C(=O)O)C[C@H](NCc2ccc([N+](=O)[O-])cc2)[C@H]1NC(C)=O | > 200000 nM | > 10000 nM | 420 nM | 2160 nM | 210 nM
CCC(CC)O[C@@H]1C=C(C(=O)O)C[C@H](NCc2ccsc2)[C@H]1NC(C)=O | > 200000 nM | > 10000 nM | 81 nM | 3580 nM | 130 nM
CCC(CC)O[C@@H]1C=C(C(=O)O)C[C@H](NC/C=C/c2ccc(OC)cc2)[C@H]1NC(C)=O | > 200000 nM | 7560 nM | 640 nM | 4070 nM | 210 nM
CCC(CC)O[C@@H]1C=C(C(=O)O)C[C@H](NCc2ccc(-c3cccs3)s2)[C@H]1NC(C)=O | > 200000 nM | > 10000 nM | 72 nM | 7120 nM | 83 nM
CCC(CC)O[C@@H]1C=C(C(=O)O)C[C@H](NCc2cccc([N+](=O)[O-])c2)[C@H]1NC(C)=O | > 200000 nM | > 10000 nM | 700 nM | 2160 nM | 240 nM
CCC(CC)O[C@@H]1C=C(C(=O)O)C[C@H](NC(=O)c2ccc(-c3ccccc3)cc2)[C@H]1NC(C)=O | > 200000 nM | > 10000 nM | 3540 nM | > 10000 nM | > 10000 nM
CCC(CC)O[C@@H]1C=C(C(=O)O)C[C@H](NC(=O)c2ccccc2)[C@H]1NC(C)=O | > 200000 nM | > 10000 nM | > 10000 nM | > 10000 nM | > 10000 nM
CCC(CC)O[C@@H]1C=C(C(=O)O)C[C@H](N(Cc2ccsc2)Cc2ccsc2)[C@H]1NC(C)=O | > 200000 nM | > 10000 nM | 880 nM | 3030 nM | 150 nM
CCC(CC)O[C@@H]1C=C(C(=O)O)C[C@H](NCc2cccc(C(F)(F)F)c2)[C@H]1NC(C)=O | > 200000 nM | > 10000 nM | 750 nM | 3170 nM | 340 nM
